Measurements published in ChEMBL document CHEMBL4373711, “Development of 3,5-Dinitrophenyl-Containing 1,2,4-Triazoles and Their Trifluoromethyl Analogues as Highly Efficient Antitubercular Agents Inhibiting Decaprenylphosphoryl-β-d-ribofuranose 2'-Oxidase” (J Med Chem, 2019).
In brackets after ≈: the same amount, converted by molar mass. Activity calls are given as the source filed them. The calls are words filed in the database; no cut-off is given here.

Columns and labels:
[1] = tested on: Mycobacterium tuberculosis; assay: Antimycobacterial activity against Mycobacterium tuberculosis H37Rv CNCTC My 331/88 after 14 days; type: functional; conditions: H37Rv CNCTC My 331/88, 336 h
How it was run: (§1)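 M. tuberculosis strains (H37Rv and clinical MDR/XDR isolates) tested by microdilution in Šula's semisynthetic medium. Compounds were dissolved in DMSO and tested at 32 to 0.03 µM in twofold steps. Inoculum was a 1.0 McFarland suspension diluted 10-3. Plates were incubated at 37 °C and read at 14 and 21 days.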

[2] = tested on: Mycobacterium tuberculosis; assay: Antimycobacterial activity against Mycobacterium tuberculosis H37Rv CNCTC My 331/88 after 21 days; type: functional; conditions: H37Rv CNCTC My 331/88, 504 h; how it was run: as §1
Mycobacterium avium [3] = assay: Antimycobacterial activity against Mycobacterium avium CNCTC My 330/88 after 14 days; type: functional; conditions: CNCTC My 330/88, 336 h
How it was run: (§2)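 M. avium was tested by microdilution in Šula's semisynthetic medium, with compounds dissolved in DMSO and serially diluted from 1000 down to 1. Inoculum was a 1.0 McFarland suspension diluted 10-5. Plates were incubated at 37 °C and read at 14 and 21 days. […] Isoniazid and rifampicin served as standards.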

Mycobacterium avium [4] = assay: Antimycobacterial activity against Mycobacterium avium CNCTC My 330/88 after 21 days; type: functional; conditions: CNCTC My 330/88, 504 h; how it was run: as §2
Mycobacterium kansasii [5] = assay: Antimycobacterial activity against Mycobacterium kansasii CNCTC My 235/80 after 7 days; type: functional; conditions: CNCTC My 235/80, 168 h
How it was run: (§3)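 Microdilution in Šula's semisynthetic medium; compounds in DMSO at 32–0.03 µM. Inoculum from 1.0 McFarland suspension diluted 10-4. […] Isoniazid and rifampicin as reference drugs.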

Mycobacterium kansasii [6] = assay: Antimycobacterial activity against Mycobacterium kansasii CNCTC My 235/80 after 14 days; type: functional; conditions: CNCTC My 235/80, 336 h; how it was run: as §3
Mycobacterium kansasii [7] = assay: Antimycobacterial activity against Mycobacterium kansasii CNCTC My 235/80 after 21 days; type: functional; conditions: CNCTC My 235/80, 504 h; how it was run: as §3
Mycobacterium kansasii [8] = assay: Antimycobacterial activity against Mycobacterium kansasii 6509/96 after 7 days; type: functional; conditions: 6509/96, 168 h; how it was run: as §3
Mycobacterium kansasii [9] = assay: Antimycobacterial activity against Mycobacterium kansasii 6509/96 after 14 days; type: functional; conditions: 6509/96, 336 h; how it was run: as §3
Mycobacterium kansasii [10] = assay: Antimycobacterial activity against Mycobacterium kansasii 6509/96 after 21 days; type: functional; conditions: 6509/96, 504 h; how it was run: as §3
Staphylococcus aureus [11] = assay: Antibacterial activity against Staphylococcus aureus subsp. aureus ATCC 29213 CCM 4223 at highest concentration measured after 24 to 48 hrs by alamar blue dye based broth microdilution assay; type: functional, organism-based
Staphylococcus aureus [12] = assay: Antibacterial activity against methicillin-resistant Staphylococcus aureus subsp. aureus ATCC 43300 CCM 4750 at highest concentration measured after 24 to 48 hrs by alamar blue dye based broth microdilution assay; type: functional, organism-based
[13] = tested on: Staphylococcus epidermidis; assay: Antibacterial activity against Staphylococcus epidermidis at highest concentration measured after 24 to 48 hrs by alamar blue dye based broth microdilution assay; type: functional, organism-based
Enterococcus faecalis = assay: Antibacterial activity against Enterococcus faecalis ATCC 29212 CCM 4224 at highest concentration measured after 24 to 48 hrs by alamar blue dye based broth microdilution assay; type: functional, organism-based
Escherichia coli = assay: Antibacterial activity against Escherichia coli ATCC 25922 CCM 3954 at highest concentration measured after 24 to 48 hrs by alamar blue dye based broth microdilution assay; type: functional, organism-based
Klebsiella pneumoniae = assay: Antibacterial activity against Klebsiella pneumoniae at highest concentration measured after 24 to 48 hrs by alamar blue dye based broth microdilution assay; type: functional, organism-based
Serratia marcescens = assay: Antibacterial activity against Serratia marcescens at highest concentration measured after 24 to 48 hrs by alamar blue dye based broth microdilution assay; type: functional, organism-based
Pseudomonas aeruginosa = assay: Antibacterial activity against Pseudomonas aeruginosa ATCC 27853 CCM 3955 at highest concentration measured after 24 to 48 hrs by alamar blue dye based broth microdilution assay; type: functional, organism-based
Candida albicans = assay: Antifungal activity against Candida albicans ATCC 24433 CCM 8320 at highest concentration measured after 24 to 48 hrs by alamar blue dye based broth microdilution assay; type: functional, organism-based
Pichia kudriavzevii = assay: Antifungal activity against Candida krusei ATCC 6258 CCM8271 at highest concentration measured after 24 to 48 hrs by alamar blue dye based broth microdilution assay; type: functional, organism-based
Candida parapsilosis = assay: Antifungal activity against Candida parapsilosis ATCC 22019 CCM 8260 at highest concentration measured after 24 to 48 hrs by alamar blue dye based broth microdilution assay; type: functional, organism-based
Candida tropicalis = assay: Antifungal activity against Candida tropicalis ATCC 750 CCM 8264 at highest concentration measured after 24 to 48 hrs by alamar blue dye based broth microdilution assay; type: functional, organism-based
Aspergillus fumigatus = assay: Antifungal activity against Aspergillus fumigatus ATCC 204305 at highest concentration measured after 24 to 48 hrs by alamar blue dye based broth microdilution assay; type: functional, organism-based
Aspergillus flavus = assay: Antifungal activity against Aspergillus flavus CCM 8363 at highest concentration measured after 24 to 48 hrs by alamar blue dye based broth microdilution assay; type: functional, organism-based
Lichtheimia corymbifera = assay: Antifungal activity against Lichtheimia corymbifera CCM 8077 at highest concentration measured after 24 to 48 hrs by alamar blue dye based broth microdilution assay; type: functional, organism-based
[14] = tested on: Trichophyton interdigitale; assay: Antifungal activity against Trichophyton interdigitale ATCC 9533 CCM 8377 at highest concentration measured after 72 to 120 hrs by alamar blue dye based broth microdilution assay; type: functional
HepG2 = assay: Cytotoxicity against human HepG2 cells assessed as reduction in cell viability after 48 hrs by CellTiter 96 aqueous one solution assay; type: cell-based; conditions: HepG2, 48 h
[15] = Cytotoxicity against human HepG2 cells assessed as cell viability at 30 uM after 48 hrs by CellTiter 96 aqueous one solution assay relative to control; type: cell-based; conditions: read-out: Activity
How it was run: (§4)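 HepG2 (DMEM, 10% FBS, 1 mM pyruvate) or A431 (DMEM, 10% FBS) seeded 10,000 cells/well, 24 h at 37 °C, 5% CO2, then 30 µM compound for 48 h. MTS reagent 60 min, absorbance 490 nm, background subtracted; 0.1% DMSO vehicle = 100%, 10% SDS = 0% viability.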

A-431 = assay: Cytotoxicity against human A431 cells assessed as reduction in cell viability after 48 hrs by CellTiter 96 aqueous one solution assay; type: cell-based; conditions: A-431, 48 h
[16] = Cytotoxicity against human A431 cells assessed as cell viability at 30 uM after 48 hrs by CellTiter 96 aqueous one solution assay relative to control; type: cell-based, A-431; conditions: read-out: Activity; how it was run: as §4
[17] = tested on: Mycobacterium tuberculosis; assay: Antimycobacterial activity against XDR Mycobacterium tuberculosis Praha 131 after 14 days; type: functional; conditions: Praha 131, 336 h; how it was run: as §1

Structure (SMILES) | MIC99 [1] [µM] | MIC99 [2] [µM] | MIC99 (Mycobacterium avium [3]) [µM] | MIC99 (Mycobacterium avium [4]) [µM] | MIC99 (Mycobacterium kansasii [5]) [µM] | MIC99 (Mycobacterium kansasii [6]) [µM] | MIC99 (Mycobacterium kansasii [7]) [µM] | MIC99 (Mycobacterium kansasii [8]) [µM] | MIC99 (Mycobacterium kansasii [9]) [µM] | MIC99 (Mycobacterium kansasii [10]) [µM] | Activity (Staphylococcus aureus [11]) | Activity (Staphylococcus aureus [12]) | Activity [13] | Activity (Enterococcus faecalis) | Activity (Escherichia coli) | Activity (Klebsiella pneumoniae) | Activity (Serratia marcescens) | Activity (Pseudomonas aeruginosa) | Activity (Candida albicans) | Activity (Pichia kudriavzevii) | further results
Cn1c(SCc2ccc(Br)cc2)nnc1-c1cc([N+](=O)[O-])cc([N+](=O)[O-])c1 | 0.25 (≈ 0.113 µg/mL) | 0.5 (≈ 0.225 µg/mL) | 8 (≈ 3.6 µg/mL) | 8 (≈ 3.6 µg/mL) | 0.5 (≈ 0.225 µg/mL) | 0.5 (≈ 0.225 µg/mL) | 1 (≈ 0.45 µg/mL) | 0.25 (≈ 0.113 µg/mL) | 0.5 (≈ 0.225 µg/mL) | 1 (≈ 0.45 µg/mL) | inactive | inactive | inactive | inactive | inactive | inactive | inactive | inactive | inactive | inactive | Activity (Candida parapsilosis): inactive; Activity (Candida tropicalis): inactive; Activity (Aspergillus fumigatus): inactive; Activity (Aspergillus flavus): inactive; Activity (Lichtheimia corymbifera): inactive; Activity [14]: inactive; IC50 (HepG2): > 30 µM; viability at 48 h, 30 µM [15]: 152%; IC50 (A-431): > 30 µM; viability at 48 h, 30 µM [16]: 137%
O=[N+]([O-])c1cc(CSc2nnc(-c3ccccc3)n2-c2ccc(Cl)c(Cl)c2)cc([N+](=O)[O-])c1 | 1 (≈ 0.502 µg/mL) | 2 (≈ 1 µg/mL) | 125 (≈ 62.8 µg/mL) | 125 (≈ 62.8 µg/mL) | 0.5 (≈ 0.251 µg/mL) | 1 (≈ 0.502 µg/mL) | 2 (≈ 1 µg/mL) | 0.5 (≈ 0.251 µg/mL) | 1 (≈ 0.502 µg/mL) | 2 (≈ 1 µg/mL) | inactive | inactive | inactive | inactive | inactive | inactive | inactive | inactive | inactive | inactive | Activity (Candida parapsilosis): inactive; Activity (Candida tropicalis): inactive; Activity (Aspergillus fumigatus): inactive; Activity (Aspergillus flavus): inactive; Activity (Lichtheimia corymbifera): inactive; Activity [14]: inactive; IC50 (HepG2): > 30 µM; viability at 48 h, 30 µM [15]: 134%; IC50 (A-431): > 30 µM; viability at 48 h, 30 µM [16]: 136%
O=[N+]([O-])c1cc(CSc2nnc(-c3ccc(Cl)cc3)n2Cc2ccccc2)cc([N+](=O)[O-])c1 | 4 (≈ 1.93 µg/mL) | 4 (≈ 1.93 µg/mL) | 250 (≈ 120 µg/mL) | 250 (≈ 120 µg/mL) | 4 (≈ 1.93 µg/mL) | 8 (≈ 3.86 µg/mL) | 8 (≈ 3.86 µg/mL) | 8 (≈ 3.86 µg/mL) | 8 (≈ 3.86 µg/mL) | 8 (≈ 3.86 µg/mL) | inactive | inactive | inactive | inactive | inactive | inactive | inactive | inactive | inactive | inactive | Activity (Candida parapsilosis): inactive; Activity (Candida tropicalis): inactive; Activity (Aspergillus fumigatus): inactive; Activity (Aspergillus flavus): inactive; Activity (Lichtheimia corymbifera): inactive; Activity [14]: inactive; IC50 (HepG2): > 30 µM; viability at 48 h, 30 µM [15]: 104%; IC50 (A-431): > 30 µM; viability at 48 h, 30 µM [16]: 73%
CCCCCCn1c(SCc2ccccc2)nnc1-c1cc([N+](=O)[O-])cc([N+](=O)[O-])c1 | 1 (≈ 0.442 µg/mL) | 1 (≈ 0.442 µg/mL) | 250 (≈ 110 µg/mL) | 250 (≈ 110 µg/mL) | 1 (≈ 0.442 µg/mL) | 1 (≈ 0.442 µg/mL) | 1 (≈ 0.442 µg/mL) | 1 (≈ 0.442 µg/mL) | 1 (≈ 0.442 µg/mL) | 1 (≈ 0.442 µg/mL) | inactive | inactive | inactive | inactive | inactive | inactive | inactive | inactive | inactive | inactive | Activity (Candida parapsilosis): inactive; Activity (Candida tropicalis): inactive; Activity (Aspergillus fumigatus): inactive; Activity (Aspergillus flavus): inactive; Activity (Lichtheimia corymbifera): inactive; Activity [14]: inactive; IC50 (HepG2): > 30 µM; viability at 48 h, 30 µM [15]: 102%; IC50 (A-431): > 30 µM; viability at 48 h, 30 µM [16]: 98%
NCC[C@H](O)C(=O)N[C@@H]1C[C@H](N)[C@@H](O[C@H]2O[C@H](CN)[C@@H](O)[C@H](O)[C@H]2O)[C@H](O)[C@H]1O[C@H]1O[C@H](CO)[C@@H](O)[C@H](N)[C@H]1O [AMIKACIN] | – | – | – | – | – | – | – | – | – | – | – | – | – | – | – | – | – | – | – | – | MIC99 [17]: > 32 µM
